Key:
[1] = Inhibition of HIV1 His6-tagged integrase/FLAG-tagged LEDGF/p75 protein-protein interaction expressed in Escherichia coli BL21(DE3) preincubated with integrase for 30 mins followed by LEDGF/p75 addition measured after 60 mins by AlphaScreen assay
In short: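 His6-integrase (300 nM final) preincubated with compound […] for 30 min at 4 °C. FLAG-LEDGF/p75 (300 nM final) added for 60 min at 4 °C. Ni-chelate donor and anti-FLAG acceptor beads (20 µg/mL each) added for 1 h at 30 °C, then acceptor emission read.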

[2] = Inhibition of HIV1 recombinant GST/His-tagged integrase strand transfer activity expressed in Escherichia coli BL21(DE3) using 5'-end 32P labeled linear 21-mer substrate preincubated for 30 mins followed by substrate addition measured after 1 hr by PAGE analysis; design: species or system Human immunodeficiency virus 1
In short: (§1)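 Recombinant wild-type integrase (200 nM final) preincubated with inhibitor in 50 mM NaCl, 1 mM HEPES pH 7.5, 10% glycerol, 7.5 mM MnCl2, 0.1 mg/mL BSA. Substrate: 21-mer top strand 5'-labelled with [γ-32P]ATP by T4 polynucleotide kinase, kinase heat-killed at 95 °C for 15 min, annealed to 1.5-fold molar excess bottom strand, and spin-column cleaned.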

[3] = tested on: Human immunodeficiency virus 1; assay: Antiviral activity against HIV1 3B infected in human MT4 cells assessed as reduction in virus-induced cytopathic effect by MTT assay; type: functional, cell-based; details: Human immunodeficiency virus 1, 3B
[4] = Cytotoxicity against human MT4 cells assessed as reduction in cell viability after 72 hrs by MTT assay; type: toxicity, cell-based
[5] = Therapeutic Index, ratio of CC50 for human MT4 cells to EC50 for HIV1 3B infected in human MT4 cells; type: cell-based; details: read-out: Ratio CC50/EC50
[6] = Inhibition of HIV1 recombinant GST/His-tagged integrase 3'-processing activity expressed in Escherichia coli BL21(DE3) assessed as reduction in 19-mer product using 5'-end 32P labeled linear 21-mer substrate preincubated for 30 mins followed by substrate addition measured after 1 hr by PAGE analysis; design: species or system Human immunodeficiency virus 1; in short: as §1
[7] = tested on: Human immunodeficiency virus 1; assay: Antiviral activity against HIV1 3B infected in human C8166 cells assessed as reduction in virus-induced cytopathic effect by MTT assay; type: functional, cell-based; details: Human immunodeficiency virus 1, 3B
[8] = Therapeutic Index, ratio of CC50 for human C8166 cells to EC50 for HIV1 3B infected in human C8166 cells; type: cell-based; details: read-out: Ratio CC50/EC50
[9] = Cytotoxicity against human C8166 cells assessed as reduction in cell viability after 72 hrs by MTT assay; type: toxicity, cell-based
[10] = Inhibition of HIV1 GST-tagged integrase and His6-tagged integrase mutant dimerization expressed in Escherichia coli BL21(DE3) after overnight incubation by AlphaScreen assay; design: species or system Human immunodeficiency virus 1

Structure (SMILES) | IC50 [1] [µM] | IC50 [2] [µM] | EC50 [3] [µM] | CC50 at 72 h [4] [µM] | selectivity ratio [5] | IC50 [6] [µM] | EC50 [7] [µM] | selectivity ratio [8] | CC50 at 72 h [9] [µM] | IC50 [10] [µM]
Nc1cccc(C(=O)NCc2ccco2)c1O | 51 | > 100 |  |  |  |  |  |  |  | 
O=c1oc2cccnc2c(=O)n1Cc1ccc(F)cc1 | > 20 | > 20 | 73.5 | 311 | 4.3 | > 20 |  |  |  | 
O=C(Nc1ccc(F)cc1)c1ncccc1O | 8 | > 20 |  |  |  | > 20 | 19.4 | > 45 | > 860 | 
O=C(NCc1ccco1)c1cccnc1O | > 100 |  |  |  |  |  |  |  |  | 
O=C(NCc1cccs1)c1ncccc1O | 7.5 | > 20 |  |  |  | > 20 | 75.6 | 2.9 | 218 | 8
COc1cccnc1C(=O)NCc1ccc(F)cc1 | > 20 | > 20 |  |  |  | > 20 |  |  |  | 
COc1cc(CNC(=O)c2ncccc2O)cc(OC)c1OC | 2.5 | > 20 |  |  |  | > 20 | 58.7 | > 9 | > 500 | 9.8
O=C(NCc1ccc(F)cc1)c1ccccn1 | > 20 | > 20 |  |  |  | > 20 |  |  |  | 
CC(C)CN(Cc1ccc(F)cc1)C(=O)c1ncccc1O | > 20 | > 20 | 270 | 247 | < 1 | > 20 |  |  |  | 
O=C(NCc1ccc2[nH]ccc2c1)c1ncccc1O | 4.6 | > 20 |  |  |  | > 20 | 70 | 2 | 138 | 8
O=C(NCc1ccc(F)cc1)c1cccc(O)n1 | > 20 | > 20 |  |  |  | > 20 |  |  |  | 
C=C(C)CN(Cc1ccc(F)cc1)C(=O)c1ncccc1O | > 20 | > 20 | 279 | 272 | < 1 | > 20 |  |  |  | 
O=C(NCc1ccc(F)cc1)c1cc(O)ccn1 | > 20 | > 20 |  |  |  | > 20 |  |  |  | 
CCCCNC(=O)c1ncccc1O | > 20 | > 20 |  |  |  | > 20 | > 500 |  | > 1000 | 
